Assay results from different studies.
FGFR1: Fibroblast growth factor receptor 1 (FGFR1, Homo sapiens, UniProt P11362)

Compound | target | test | conditions | measurement | value
COc1cc(Nc2ncc(F)c(Nc3ccc4c(n3)NC(=O)C(C)(C)O4)n2)cc(OC)c1OC | FGFR1 | binding, competition with immobilised ligand | 10 µM | inhibition | 100%
Cc1nn(C)cc1-c1nc2c(N3CCN(Cc4ccc(Cl)cc4)CC3)c(Cl)cnc2[nH]1 | FGFR1 | binding, competition with immobilised ligand | 1 µM | remaining binding | 62%
Cn1cc(-c2cccc(N3CCc4c(sc5c4CC(C)(C)C5)C3=O)c2CO)cc(Nc2ccncn2)c1=O | FGFR1 | enzyme activity, inhibitor | 1 µM | inhibition | 9%
C#Cc1n[nH]c2c(-c3cn([C@@H](C)c4ccccc4)c(=O)[nH]c3=O)cc(F)cc12 | FGFR1 | enzyme activity, inhibitor | 0.1 µM | inhibition | 2.9%
N#CC1(c2ccccn2)CCN(Cc2cc(C(=O)O)c(=O)n3ccccc23)CC1 | FGFR1 | cell-free assay, competition with immobilised ligand | 1 µM | remaining binding | 98%
COc1ncccc1-c1cnn2ccc(N3CCN(C(=O)OC(C)C)CC3)nc12 | FGFR1 | binding, competition with immobilised ligand | 1 µM | remaining binding | 88%
Cn1cc(-c2cc(F)cc(N3CCn4c(cc5c4CCCC5)C3=O)c2CO)cc(Nc2ccc(N3CCN(C4COC4)CC3)cn2)c1=O | FGFR1 | enzyme activity, inhibitor | 0.1 µM | inhibition | 9%
C#Cc1n[nH]c2c(-c3cn([C@@H](C)c4ccccn4)c(=O)[nH]c3=O)cc(F)cc12 | Fibroblast growth factor receptor 1 (FGFR1, Homo sapiens, UniProt P11362, V561M) | enzyme activity, inhibitor | 0.1 µM | inhibition | -4.4%
COCc1c(-c2cc3cc(C)cc(OC)c3s2)c2c(N)ncnn2c1CN1CCNC(=O)C1 | FGFR1 | cell-free assay, competition with immobilised ligand | 1 µM | inhibition | 98%
CC(C)(C)c1cc(C=C(C#N)C#N)cc(Br)c1O | FGFR1 | enzyme activity, inhibitor | 0.5 µM | remaining activity | 95.9%
Cn1cncc1[C@](O)(COc1ccc(C#N)cc1-c1ccc(OC(F)(F)F)cc1)c1ccc(C#N)cc1 | FGFR1 | cell-free assay, competition with immobilised ligand | 1 µM | remaining binding | 62%
Nc1ncc(-c2nc(N3CCOCC3)nc(N3CCOCC3)n2)c(C(F)F)n1 | FGFR1 | cell-free assay, competition with immobilised ligand | 10 µM | remaining binding | 94%
O=c1[nH]c2ccccc2n1C1CCN(Cc2ccc(-c3[nH]c4cc5ncnc5cc4nc3-c3ccccc3)cc2)CC1 | FGFR1 | cell-free assay | 0.5 µM | remaining signal | 102%
